# Results published in ChEMBL document CHEMBL1154807, “Synthesis and antibacterial activity of novel 3-O-carbamoyl derivatives of clarithromycin and 11,12-cyclic carbonate azithromycin” (2010).
# Experiments:
# Type in all cases: functional
# Staphylococcus aureus = assay: Antibacterial activity against erythromycin-susceptible Staphylococcus aureus ATCC 25923 by standard dilution assay
# Streptococcus pneumoniae [1] = assay: Antibacterial activity against erythromycin-resistant Streptococcus pneumoniae AB11 by standard dilution assay
# How it was run: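 Readout is minimal inhibitory concentration (MIC). The strain carries both erm- and mef-encoded erythromycin resistance. It was tested within a six-strain Gram-positive panel alongside clarithromycin and azithromycin references.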
# Streptococcus pyogenes = assay: Antibacterial activity against erythromycin-susceptible Streptococcus pyogenes by standard dilution assay
# Streptococcus pneumoniae [2] = assay: Antibacterial activity against erythromycin-resistant Streptococcus pneumoniae A22072 by standard dilution assay
# How it was run: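 Readout is minimal inhibitory concentration (MIC). The strain carries mef-encoded erythromycin resistance. It was tested within a six-strain Gram-positive panel alongside clarithromycin and azithromycin references.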
# Streptococcus pneumoniae [3] = assay: Antibacterial activity against erythromycin-susceptible Streptococcus pneumoniae ATCC 49619 by standard dilution assay
# How it was run: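 MIC read-out, determined against a panel of six Gram-positive strains: three erythromycin-susceptible and three erythromycin-resistant S. pneumoniae (erm, mef, or erm plus mef). Clarithromycin and azithromycin were run alongside as reference macrolides.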
# Streptococcus pneumoniae [4] = assay: Antibacterial activity against erythromycin-resistant Streptococcus pneumoniae B1 by standard dilution assay
# How it was run: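 Readout is minimal inhibitory concentration (MIC). Erythromycin resistance in this strain is erm-encoded. It was tested within a six-strain Gram-positive panel alongside clarithromycin and azithromycin references.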
Structure (SMILES),MIC (Staphylococcus aureus),MIC (Streptococcus pneumoniae [1]),MIC (Streptococcus pyogenes),MIC (Streptococcus pneumoniae [2]),MIC (Streptococcus pneumoniae [3]),MIC (Streptococcus pneumoniae [4])
CC[C@H]1OC(=O)[C@H](C)[C@@H](OC(=O)NCCc2ccccc2Cl)[C@H](C)[C@@H](O[C@@H]2O[C@H](C)C[C@H](N(C)C)[C@H]2O)[C@](C)(O)C[C@@H](C)CN(C)[C@H](C)[C@H]2OC(=O)O[C@@]21C,32 µg/mL,8 µg/mL,8 µg/mL,16 µg/mL,4 µg/mL,32 µg/mL
CC[C@H]1OC(=O)[C@H](C)[C@@H](OC(=O)NCc2ccccc2)[C@H](C)[C@@H](O[C@@H]2O[C@H](C)C[C@H](N(C)C)[C@H]2O)[C@](C)(O)C[C@@H](C)CN(C)[C@H](C)[C@H]2OC(=O)O[C@@]21C,64 µg/mL,64 µg/mL,32 µg/mL,128 µg/mL,16 µg/mL,64 µg/mL
CC[C@H]1OC(=O)[C@H](C)[C@@H](OC(=O)NCCc2ccccc2)[C@H](C)[C@@H](O[C@@H]2O[C@H](C)C[C@H](N(C)C)[C@H]2O)[C@](C)(O)C[C@@H](C)CN(C)[C@H](C)[C@H]2OC(=O)O[C@@]21C,64 µg/mL,32 µg/mL,8 µg/mL,64 µg/mL,4 µg/mL,64 µg/mL
CCCCNC(=O)O[C@H]1[C@H](C)[C@@H](O[C@@H]2O[C@H](C)C[C@H](N(C)C)[C@H]2O)[C@](C)(O)C[C@@H](C)CN(C)[C@H](C)[C@H]2OC(=O)O[C@]2(C)[C@@H](CC)OC(=O)[C@@H]1C,64 µg/mL,32 µg/mL,8 µg/mL,128 µg/mL,8 µg/mL,64 µg/mL
CCCCCNC(=O)O[C@H]1[C@H](C)[C@@H](O[C@@H]2O[C@H](C)C[C@H](N(C)C)[C@H]2O)[C@](C)(O)C[C@@H](C)CN(C)[C@H](C)[C@H]2OC(=O)O[C@]2(C)[C@@H](CC)OC(=O)[C@@H]1C,64 µg/mL,32 µg/mL,16 µg/mL,64 µg/mL,4 µg/mL,32 µg/mL
CC[C@H]1OC(=O)[C@H](C)[C@@H](O)[C@H](C)[C@@H](O[C@@H]2O[C@H](C)C[C@H](N(C)C)[C@H]2OC(C)=O)[C@](C)(O)C[C@@H](C)CN(C)[C@H](C)[C@@H](O)[C@]1(C)O,128 µg/mL,256 µg/mL,128 µg/mL,128 µg/mL,128 µg/mL,128 µg/mL
CC[C@H]1OC(=O)[C@H](C)[C@@H](O)[C@H](C)[C@@H](O[C@@H]2O[C@H](C)C[C@H](N(C)C)[C@H]2OC(C)=O)[C@@](C)(OC)C[C@@H](C)C(=O)[C@H](C)[C@@H](O)[C@]1(C)O,128 µg/mL,256 µg/mL,128 µg/mL,128 µg/mL,128 µg/mL,128 µg/mL
CC[C@H]1OC(=O)[C@H](C)[C@@H](OC(=O)NCc2ccc(OC)cc2)[C@H](C)[C@@H](O[C@@H]2O[C@H](C)C[C@H](N(C)C)[C@H]2O)[C@](C)(O)C[C@@H](C)CN(C)[C@H](C)[C@H]2OC(=O)O[C@@]21C,128 µg/mL,64 µg/mL,16 µg/mL,128 µg/mL,8 µg/mL,64 µg/mL
CC[C@H]1OC(=O)[C@H](C)[C@@H](OC(=O)NCc2ccc(F)cc2)[C@H](C)[C@@H](O[C@@H]2O[C@H](C)C[C@H](N(C)C)[C@H]2O)[C@](C)(O)C[C@@H](C)CN(C)[C@H](C)[C@H]2OC(=O)O[C@@]21C,64 µg/mL,64 µg/mL,16 µg/mL,32 µg/mL,4 µg/mL,64 µg/mL
CC[C@H]1OC(=O)[C@H](C)[C@@H](O[C@H]2C[C@@](C)(OC)[C@@H](O)[C@H](C)O2)[C@H](C)[C@@H](O[C@@H]2O[C@H](C)C[C@H](N(C)C)[C@H]2O)[C@](C)(O)C[C@@H](C)CN(C)[C@H](C)[C@@H](O)[C@]1(C)O [AZITHROMYCIN],0.25 µg/mL,256 µg/mL,0.12 µg/mL,4 µg/mL,0.03 µg/mL,128 µg/mL
CC[C@H]1OC(=O)[C@H](C)[C@@H](O[C@H]2C[C@@](C)(OC)[C@@H](O)[C@H](C)O2)[C@H](C)[C@@H](O[C@@H]2O[C@H](C)C[C@H](N(C)C)[C@H]2O)[C@](C)(OC)C[C@@H](C)C(=O)[C@H](C)[C@@H](O)[C@]1(C)O [CLARITHROMYCIN],0.12 µg/mL,128 µg/mL,0.12 µg/mL,4 µg/mL,0.03 µg/mL,64 µg/mL
